Measured values: PubChem BioAssay AID602173 (The Scripps Research Institute Molecular Screening Center, 2012)
Calls of active or inactive are those of the source.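 The calls were made as follows: active = change in binding activity of 20% or more in either direction; inactive = change in binding activity under 20%.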

These compounds were tested on HepG2 proliferation, sulforhodamine B absorbance, 7-10 days (assay: HepG2 cell proliferation modulation, late-stage follow-up, counter-screen for AHR activator project, absorbance (AID 602173)). Details: at 10 µM.
Procedure, shortened: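 Material: human hepatoma HepG2 cells, estrogen receptor-negative; compound: single 10 µM test compound dose, renewed every 48 h; times: 24 h pre-culture, 37 °C exposure; benchmarks: DMSO-treated wells as vehicle reference; technique: SRB absorbance at 490 nm, 650 nm corrected; replicates: triplicate or more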

Structure (SMILES)	proliferation change, negative = inhibition
CCOc1ccc(-c2cc(C)n3nc(C(N)=O)cc3n2)cc1	11.8% (inactive)
CCOC(=O)Cc1cc(-c2ccc(O)cc2)nc2ccc3ccccc3c12	-29%
COc1ccc(NC(=O)c2cccc3c(Br)cccc23)cc1	-38.5%
COc1ccccc1NC(=O)c1ccc(C(=O)Nc2ccccc2OC)nc1	-49.8%
Cc1c(-c2ccn[nH]2)cc(NC(=O)c2ccc(Cl)cc2)c(=O)n1N	-6% (inactive)
Cc1csc(SCC(=O)Nc2ccc(Cl)cn2)n1	12.2% (inactive)
Cc1nc(N)nc(Nc2ccc(Cl)cc2)c1Br	-19.5% (inactive)
Cc1ccc(-c2cc(-c3cccs3)[nH]n2)c(O)c1	-97.5%
Cc1nnc(N2C(=O)c3cccc4c([N+](=O)[O-])ccc(c34)C2=O)s1	-12.8% (inactive)
Cn1c(C(=O)N2CCC(C(N)=O)CC2)cc2cc(Cl)ccc21	3.8% (inactive)
